The target of series [1] is T1, Progesterone receptor (Homo sapiens, UniProt P06401).
T1 sequence (P06401 whole entry): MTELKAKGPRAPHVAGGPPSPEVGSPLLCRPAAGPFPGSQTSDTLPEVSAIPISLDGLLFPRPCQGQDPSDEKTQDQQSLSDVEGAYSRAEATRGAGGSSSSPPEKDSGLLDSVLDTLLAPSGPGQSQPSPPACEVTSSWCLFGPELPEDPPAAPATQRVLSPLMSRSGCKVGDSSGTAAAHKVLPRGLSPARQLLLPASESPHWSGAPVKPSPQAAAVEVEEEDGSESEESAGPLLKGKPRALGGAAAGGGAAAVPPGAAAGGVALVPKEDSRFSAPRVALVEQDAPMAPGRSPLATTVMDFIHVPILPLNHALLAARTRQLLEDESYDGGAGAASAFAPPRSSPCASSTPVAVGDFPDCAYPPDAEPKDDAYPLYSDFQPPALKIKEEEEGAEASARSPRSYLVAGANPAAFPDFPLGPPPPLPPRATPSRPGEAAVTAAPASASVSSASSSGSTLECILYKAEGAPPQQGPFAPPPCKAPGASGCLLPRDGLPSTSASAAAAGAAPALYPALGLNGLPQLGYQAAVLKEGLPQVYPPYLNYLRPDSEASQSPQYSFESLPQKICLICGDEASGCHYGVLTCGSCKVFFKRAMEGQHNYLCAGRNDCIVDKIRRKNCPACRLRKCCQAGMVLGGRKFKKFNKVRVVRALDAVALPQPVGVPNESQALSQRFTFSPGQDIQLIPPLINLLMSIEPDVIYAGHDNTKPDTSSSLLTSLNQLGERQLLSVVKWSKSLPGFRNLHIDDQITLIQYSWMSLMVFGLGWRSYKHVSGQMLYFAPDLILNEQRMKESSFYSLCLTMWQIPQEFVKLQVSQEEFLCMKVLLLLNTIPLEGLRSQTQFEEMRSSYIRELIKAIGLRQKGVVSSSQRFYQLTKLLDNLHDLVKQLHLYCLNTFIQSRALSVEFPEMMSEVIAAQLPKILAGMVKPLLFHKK
The series is described as follows: Antagonist activity at PR in human T47D cells assessed as inhibition of progesterone-induced alkaline phosphatase activity measured after 24 hrs. Format: cell-based.

The target of series [2] is T1, Progesterone receptor. The series is described as follows: Agonist activity at PR in human T47D cells at 10 uM. The class given is cell-based.
Series [3] has as its target T2, Progesterone receptor (Homo sapiens) (UniProt P06401).
T2 sequence (whole entry): T1 sequence (P06401 whole entry)
Description: Antagonist activity at PR in human T47D cells assessed as inhibition of progesterone-induced beta1-Na/K-ATPase expression at 0.1 to 10 uM measured after 24 hrs by Western blot analysis. The class given is cell-based. In outline: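 Validation in T47D cells by Western blotting of the β1 subunit of Na/K-ATPase, a PR-regulated protein.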
(In general: In western blotting, separated proteins are transferred to a membrane and probed.)

The target in series [4] is T1, Progesterone receptor. Description: Displacement of [1,2,6,7-3H]progesterone from recombinant human GST-tagged PGR LBD (678 to 933 residues) expressed in baculovirus-infected insect cells measured after 24 hrs by liquid scintillation counting method.
The target in series [5] is T3, Oxysterols receptor LXR-beta (Homo sapiens, UniProt P55055).
T3 sequence (P55055 whole entry): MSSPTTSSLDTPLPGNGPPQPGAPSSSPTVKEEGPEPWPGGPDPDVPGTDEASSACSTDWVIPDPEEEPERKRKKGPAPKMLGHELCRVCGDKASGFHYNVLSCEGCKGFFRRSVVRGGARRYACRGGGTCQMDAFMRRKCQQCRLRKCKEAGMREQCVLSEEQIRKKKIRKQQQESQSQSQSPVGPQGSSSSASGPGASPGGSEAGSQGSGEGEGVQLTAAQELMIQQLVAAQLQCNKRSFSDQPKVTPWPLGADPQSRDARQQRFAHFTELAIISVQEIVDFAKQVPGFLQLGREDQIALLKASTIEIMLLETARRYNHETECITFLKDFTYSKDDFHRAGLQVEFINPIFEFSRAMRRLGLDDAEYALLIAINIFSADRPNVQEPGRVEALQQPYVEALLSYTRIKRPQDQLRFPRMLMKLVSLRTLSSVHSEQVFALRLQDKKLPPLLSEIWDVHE
Description: Antagonist activity at human GAL4N-fused LXRbeta LBD expressed in HEK293 cells assessed as reduction in T0901317-induced transactivation activity after 24 hrs by luciferase reporter gene assay. Format: cell-based. On the technique in general: A reporter such as luciferase makes a cellular process visible.

Series [6] deals with T4, Nuclear receptor ROR-gamma (Homo sapiens) (UniProt P51449).
T4 sequence (whole entry): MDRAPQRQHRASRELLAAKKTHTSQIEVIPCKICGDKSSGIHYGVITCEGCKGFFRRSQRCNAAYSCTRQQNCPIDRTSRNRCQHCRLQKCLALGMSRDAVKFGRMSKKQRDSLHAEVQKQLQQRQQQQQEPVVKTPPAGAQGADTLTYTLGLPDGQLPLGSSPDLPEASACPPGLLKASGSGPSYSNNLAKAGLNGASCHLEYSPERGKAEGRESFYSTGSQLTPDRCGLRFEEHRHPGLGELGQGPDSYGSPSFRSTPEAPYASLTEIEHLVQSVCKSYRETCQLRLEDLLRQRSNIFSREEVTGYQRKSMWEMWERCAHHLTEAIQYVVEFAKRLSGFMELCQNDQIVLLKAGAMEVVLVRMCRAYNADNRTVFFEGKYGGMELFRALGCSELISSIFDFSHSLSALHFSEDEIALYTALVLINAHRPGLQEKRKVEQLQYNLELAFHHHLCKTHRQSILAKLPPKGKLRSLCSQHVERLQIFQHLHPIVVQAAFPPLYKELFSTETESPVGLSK
The series is described as follows: Antagonist activity at human RORgamma1 expressed in HEK293 cells at 20 uM after 24 hrs by luciferase reporter gene assay. The class given is cell-based. In short, it runs like this:
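Inverse agonism at RORα, RORβ or RORγ measured by reporter gene assay.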

For series [7], the species on record is Homo sapiens. Description: Selectivity ratio of IC50 for human RORalpha1 expressed in HEK293 cells to IC50 for PR in human T47D cells assessed as inhibition of progesterone-induced alkaline phosphatase activity. The class given is cell-based.
The species entered for series [8] is Homo sapiens. The series is described as follows: Selectivity ratio of IC50 for human RORbeta1 expressed in HEK293 cells to IC50 for PR in human T47D cells assessed as inhibition of progesterone-induced alkaline phosphatase activity. Format: cell-based.
For series [9], the species on record is Homo sapiens. The series is described as follows: Selectivity ratio of IC50 for human RORgamma1 expressed in HEK293 cells to IC50 for PR in human T47D cells assessed as inhibition of progesterone-induced alkaline phosphatase activity. Format: cell-based.
The species entered for series [10] is Homo sapiens. Description: Selectivity ratio of IC50 for human GAL4N-fused LXRalpha LBD expressed in HEK293 cells to IC50 for PR in human T47D cells assessed as inhibition of progesterone-induced alkaline phosphatase activity. The class given is cell-based.
The species named for series [11] is Homo sapiens. The series is described as follows: Selectivity ratio of IC50 for human CMX-AR expressed in HEK293 cells to IC50 for PR in human T47D cells assessed as inhibition of progesterone-induced alkaline phosphatase activity. Format: cell-based.
Series [12] is filed under the species Homo sapiens. The series is described as follows: Selectivity ratio of IC50 for human CMX-GRalpha expressed in HEK293 cells to IC50 for PR in human T47D cells assessed as inhibition of progesterone-induced alkaline phosphatase activity. Format: cell-based.

SMILES strings stand for the structures. Calls of active or inactive are those of the source. The rule behind the calls is not given here.

A word on the IC50: it is the midpoint of a concentration-inhibition curve.

Consider `Cc1cc(C(O)(C(F)(F)F)C(F)(F)F)cc2c3ccc(F)cc3c(=O)n(C)c12`, for which the results for the IC50 (at Progesterone receptor [1]; on Progesterone receptor [4]; in [5]) were 27 nM, 150 nM and above 20000 nM, respectively. Besides, the Activity entry at Progesterone receptor [2] is reported as “Not Active”. Besides, the inhibition result in [3] was “Active”. Further, the outcome in series [6] was inactive. In addition, the Ratio IC50 was above 300 in the series filed under Homo sapiens [7]; above 300 in the series listed under Homo sapiens [8]; above 300 in the series filed under Homo sapiens [9]; above 300 in the series filed under Homo sapiens [10]; above 10 in the series listed under Homo sapiens [11]; above 300 in the series listed under Homo sapiens [12].

For the molecule `Cc1cc(C(O)(C(F)(F)F)C(F)(F)F)cc2c1[nH]c(=O)c1ccccc12`, the IC50 is 150 nM at Progesterone receptor [1], 1500 nM on Progesterone receptor [4] and above 20000 nM in series [5]. For the same molecule, the Activity result at Progesterone receptor [2] is on record as “Not Active”. The inhibition entry in series [3] was “Active”. Moreover, the Ratio IC50 in the series listed under Homo sapiens [7], in the series filed under Homo sapiens [8], in the series listed under Homo sapiens [9], in the series listed under Homo sapiens [10], in the series listed under Homo sapiens [11] and in the series listed under Homo sapiens [12] was above 100 in each case.

For `Cc1cc(C(O)(C(F)(F)F)C(F)(F)F)cc2c1[nH]c(=O)c1cc(F)ccc12`, the IC50 on Progesterone receptor [1] was 46 nM; at Progesterone receptor [4], 340 nM. Further, the Activity entry on Progesterone receptor [2] was “Not Active”. In addition, the inhibition result in series [3] was “Active”. In addition, the result in series [6] was inactive. Besides, the Ratio IC50 was above 300 in the series filed under Homo sapiens [7]; above 300 in the series listed under Homo sapiens [8]; above 300 in the series filed under Homo sapiens [9]; above 300 in the series listed under Homo sapiens [10]; above 30 in the series listed under Homo sapiens [11]; above 300 in the series listed under Homo sapiens [12].

(Values after ChEMBL document CHEMBL4145662, “Novel Nonsteroidal Progesterone Receptor (PR) Antagonists with a Phenanthridinone Skeleton” (ACS Med Chem Lett, 2018).)
